# Reference: ChEMBL document CHEMBL1156811, “2,4,6-trisubstituted triazines as protein a mimetics for the treatment of autoimmune diseases” (J Med Chem, 2010)
# Activity calls are given as the source filed them. The calls are words filed in the database; no cut-off is given here.
# Assays:
# [1] = Inhibition of protein A binding to horseradish peroxidase-conjugated human IgG in PBS solution by Protein A human IgG competitive ELISA
# Procedure, shortened: (§1)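 Plate wells coated overnight at 4 °C with protein A (0.8 ug/well), washed with PBS, and blocked with 2% BSA for 1 h at 37 °C. Compound diluted in PBS or PBS–20% DMSO was added with HRP-conjugated human IgG and incubated 1 h at 37 °C. After washing, bound HRP-IgG was developed with ABTS for 20 min in the dark at room temperature and read at 405 nm. IC50 is the concentration inhibiting 50% binding.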
# [2] = Inhibition of protein A binding to horseradish peroxidase-conjugated human IgG in 20% DMSO/PBS solution by Protein A human IgG competitive ELISA; procedure, shortened: as §1
# [3] = molecular target: T1, Low affinity immunoglobulin gamma Fc region receptor II-a (Homo sapiens, UniProt P12318); assay: Inhibition of heat aggregated human IgG binding to human Fc-gamma-R2a
# T1 sequence (P12318 whole entry): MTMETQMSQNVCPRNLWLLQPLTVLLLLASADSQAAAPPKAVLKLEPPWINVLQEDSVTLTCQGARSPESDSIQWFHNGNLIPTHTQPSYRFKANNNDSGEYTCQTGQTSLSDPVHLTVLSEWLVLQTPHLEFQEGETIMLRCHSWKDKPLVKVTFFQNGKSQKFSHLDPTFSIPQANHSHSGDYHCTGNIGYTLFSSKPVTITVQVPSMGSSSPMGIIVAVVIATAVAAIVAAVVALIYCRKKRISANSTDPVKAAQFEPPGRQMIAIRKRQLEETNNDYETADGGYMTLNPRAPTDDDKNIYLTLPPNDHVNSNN
# Mus musculus [4] = assay: Reduction of immune complex deposits in homozygous fas mutant MRL/lpr mouse systemic lupus erythematosus model at 50 mg/kg, iv administered once weekly for 5 consecutive weeks between 18 and 22 weeks by electron microscopy; assay type: functional, organism-based; parameters: dose 50 mg/kg
# Procedure, shortened: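 MRL/lpr mice (homozygous fas mutation) received 50 mg/kg or vehicle intravenously once a week for 5 consecutive weeks, between weeks 18 and 22. Mice were then sacrificed, and immune complex deposition in kidney tissue was recorded by electron microscopy.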
# Mus musculus [5] = assay: Reduction of antibody immune complexes in NZB/NZW-F1 mouse systemic lupus erythematosus model at 50 mg/kg, iv administered once weekly starting from week 12 relative to untreated control; assay type: functional, organism-based; parameters: dose 50 mg/kg
# [6] = Inhibition of protein A binding to heat aggregated human IgG
# Mus musculus [7] = assay: Reduction of anti-dsDNA antibody levels in NZB/NZW-F1 mouse systemic lupus erythematosus model at 50 mg/kg, iv administered once weekly starting from week 12 relative to untreated control; assay type: functional
# Procedure, shortened: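 NZB/NZW F1 hybrid mice were given 50 mg/kg intravenously once weekly from week 12, against vehicle-treated controls. Serum anti-dsDNA autoantibodies were measured by a literature method, and total IgG was also monitored.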
# [8] = molecular target: Low affinity immunoglobulin gamma Fc region receptor III-B (Homo sapiens, UniProt O75015); assay: Inhibition of heat aggregated human IgG binding to human Fc-gamma-R3b
# Low affinity immunoglobulin gamma Fc region receptor III-B, sequence (O75015 whole entry): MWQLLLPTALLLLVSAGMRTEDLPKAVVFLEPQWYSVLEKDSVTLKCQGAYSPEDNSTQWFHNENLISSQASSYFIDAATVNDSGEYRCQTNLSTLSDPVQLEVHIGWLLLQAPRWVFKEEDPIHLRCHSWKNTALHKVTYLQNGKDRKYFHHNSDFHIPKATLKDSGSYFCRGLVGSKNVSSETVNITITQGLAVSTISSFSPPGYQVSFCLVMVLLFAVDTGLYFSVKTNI
IC50 ([1]; read-out: IC50) [µM],SMILES,also measured
0.185,Nc1cccc(Nc2nc(NCCO)nc(NCCc3ccc(Nc4nc(NCCc5ccccc5N)nc(Nc5cccc(N)c5)n4)cc3)n2)c1,
0.157,Nc1cccc(Nc2nc(NCCO)nc(Nc3ccc(Nc4nc(NCCO)nc(Nc5cccc(N)c5)n4)cc3)n2)c1,
0.361,Nc1cccc(Nc2nc(NCCO)nc(NCCc3ccc(Nc4nc(NCCO)nc(Nc5ccc(F)cc5)n4)cc3)n2)c1,IC50 ([2]; read-out: IC50): 0.204 µM
0.841,Nc1cccc(Nc2nc(NCCO)nc(NCCc3ccc(Nc4nc(NCCO)nc(Nc5ccc(Cl)cc5)n4)cc3)n2)c1,IC50 ([2]; read-out: IC50): 0.893 µM
0.054,Nc1ccc(CCNc2nc(Nc3ccc(CCNc4nc(NCCO)nc(Nc5cccc(N)c5)n4)cc3)nc(Nc3cccc(N)c3)n2)cc1,IC50 [3]: 12 µM; Activity (Mus musculus [4]): Active; Activity (Mus musculus [5]): Active; IC50 [6]: 0.083 µM; fold change (FC) (Mus musculus [7]): 2; IC50 [8]: 57 µM
0.056,Nc1cccc(Nc2nc(NCCO)nc(NCCCNc3nc(NCCO)nc(Nc4cccc(N)c4)n3)n2)c1,
0.094,Nc1cccc(Nc2nc(NCCO)nc(NCCc3ccc(Nc4nc(NCCO)nc(NCCO)n4)cc3)n2)c1,IC50 ([2]; read-out: IC50): 0.081 µM
0.141,Nc1cccc(CNc2nc(Nc3ccc(CCNc4nc(NCCO)nc(Nc5cccc(N)c5)n4)cc3)nc(Nc3cccc(N)c3)n2)c1,
0.531,Nc1cccc(Nc2nc(NCCO)nc(NCCc3ccc(Nc4nc(NCCc5ccc(F)cc5)nc(Nc5cccc(N)c5)n4)cc3)n2)c1,
0.187,Nc1cccc(Nc2nc(NCCO)nc(NCCCCNc3nc(NCCO)nc(Nc4cccc(N)c4)n3)n2)c1,
0.084,Nc1cccc(Nc2nc(NCCO)nc(NCCc3ccc(Nc4nc(NCCO)nc(Nc5cccc(N)c5)n4)cc3)n2)c1,IC50 ([2]; read-out: IC50): 0.144 µM
,OCCNc1nc(NCCc2ccc(Nc3nc(NCCO)nc(Nc4ccccc4F)n3)cc2)nc(Nc2ccccc2F)n1,IC50 [2]: Not Active; IC50 [1]: Not Active
0.119,Nc1cccc(CCNc2nc(Nc3ccc(CCNc4nc(NCCO)nc(Nc5cccc(N)c5)n4)cc3)nc(Nc3cccc(N)c3)n2)c1,
0.059,CN1CCN(c2nc(Nc3ccc(CCNc4nc(NCCO)nc(Nc5cccc(N)c5)n4)cc3)nc(Nc3cccc(N)c3)n2)CC1,
0.041,CC(C)(CNc1nc(NCCO)nc(Nc2cccc(N)c2)n1)CNc1nc(NCCO)nc(Nc2cccc(N)c2)n1,
,N=C(N)CCNc1nc(NCCO)nc(NCCc2ccc(Nc3nc(NCCO)nc(Nc4cccc(F)c4)n3)cc2)n1,IC50 [2]: Not Active; IC50 [1]: Not Active
0.695,CN(C)c1ccc(CCNc2nc(Nc3ccc(CCNc4nc(NCCO)nc(Nc5cccc(N)c5)n4)cc3)nc(Nc3cccc(N)c3)n2)cc1,
0.382,Nc1cccc(Nc2nc(NCCO)nc(NCCc3ccc(Nc4nc(NCCO)nc(Nc5cccc(F)c5)n4)cc3)n2)c1,IC50 ([2]; read-out: IC50): 0.209 µM

IC50 ([1]; read-out: IC50) [µM],SMILES,also measured
0.293,Nc1cccc(Nc2nc(NCCO)nc(Nc3cccc(Nc4nc(NCCO)nc(Nc5cccc(N)c5)n4)c3)n2)c1,
0.056,Nc1cccc(Nc2nc(NCCO)nc(NCCc3ccc(Nc4nc(Nc5cccc(N)c5)nc(Nc5cccc(N)c5)n4)cc3)n2)c1,
0.08,Nc1cccc(Nc2nc(NCCO)nc(Nc3ccc4c(c3)CCN4c3nc(NCCO)nc(Nc4cccc(N)c4)n3)n2)c1,
,Nc1cccc(Nc2nc(NCCO)nc(NCCc3cccc(Nc4nc(NCCO)nc(Nc5cccc(N)c5)n4)c3)n2)c1,IC50 [1]: Not Active
0.07,Nc1cccc(Nc2nc(NCCO)nc(NCCOCCNc3nc(NCCO)nc(Nc4cccc(N)c4)n3)n2)c1,IC50 ([2]; read-out: IC50): 5.19 µM
0.118,Nc1cccc(Nc2nc(NCCO)nc(NCCc3ccc(Nc4nc(NCCc5cccc(O)c5)nc(Nc5cccc(N)c5)n4)cc3)n2)c1,
0.233,Nc1cccc(Nc2nc(NCCO)nc(NCCc3ccc(Nc4nc(Nc5cccc(N)c5)nc(NC5CCNC5)n4)cc3)n2)c1 (stereo unspecified),
,CC(Nc1nc(NCCO)nc(Nc2cccc(N)c2)n1)c1ccc(Nc2nc(NCCO)nc(Nc3cccc(N)c3)n2)cc1 (stereo unspecified),IC50 [1]: Not Active
0.089,CN(C)CCNc1nc(Nc2ccc(CCNc3nc(NCCO)nc(Nc4cccc(N)c4)n3)cc2)nc(Nc2cccc(N)c2)n1,
0.058,Nc1cccc(Nc2nc(NCCO)nc(NCCNc3nc(NCCO)nc(Nc4cccc(N)c4)n3)n2)c1,
0.089,CN(C)c1nc(Nc2ccc(CCNc3nc(NCCO)nc(Nc4cccc(N)c4)n3)cc2)nc(Nc2cccc(N)c2)n1,
0.056,Nc1cccc(Nc2nc(NCCO)nc(NCC(O)CNc3nc(NCCO)nc(Nc4cccc(N)c4)n3)n2)c1,
0.449,Nc1cccc(Nc2nc(NCCO)nc(NCCc3ccc(Nc4nc(NCCc5ccccc5)nc(Nc5cccc(N)c5)n4)cc3)n2)c1,
,Nc1cccc(Nc2nc(NCCO)nc(NCCc3ccc(Nc4nc(NCCc5ccc(O)cc5)nc(Nc5cccc(N)c5)n4)cc3)n2)c1,IC50 [1]: Not Active
0.13,Nc1cccc(Nc2nc(NCCO)nc(NCCc3ccc(Nc4nc(NCC(O)c5cccc(N)c5)nc(Nc5cccc(N)c5)n4)cc3)n2)c1 (stereo unspecified),
0.41,NCCNc1nc(NCCO)nc(Nc2ccc(CCNc3nc(NCCO)nc(Nc4cccc(N)c4)n3)cc2)n1,IC50 ([2]; read-out: IC50): 0.749 µM
0.243,CS(=O)(=O)c1cccc(Nc2nc(NCCO)nc(Nc3ccc(CCNc4nc(NCCO)nc(Nc5cccc(N)c5)n4)cc3)n2)c1,IC50 ([2]; read-out: IC50): 0.192 µM
